According to ChEMBL document CHEMBL3769318, “The Rational Design of Selective Benzoxazepin Inhibitors of the α-Isoform of Phosphoinositide 3-Kinase Culminating in the Identification of (S)-2-((2-(1-Isopropyl-1H-1,2,4-triazol-5-yl)-5,6-dihydrobenzo[f]imidazo[1,2-d][1,4]oxazepin-9-yl)oxy)propanamide (GDC-0326)” (J Med Chem, 2016):
pEC50, pIC50, pKi: −log10 of the molar value. In brackets after ≈: the same amount, converted by molar mass.

Experiments:
[1] = molecular target: Phosphatidylinositol 4,5-bisphosphate 3-kinase catalytic subunit alpha isoform (Homo sapiens, UniProt P42336); test: Inhibition of recombinant PI3K alpha (unknown origin) using PIP2 as substrate by fluorescence polarization assay; conditions: read-out: Ki(app)
[2] = Antiproliferative activity against human MCF7-neo/Her2 cells after 3 days by luminescence plate reader method; format: functional, cell-based; conditions: 72 h
[3] = Antiproliferative activity against human PC3 cells after 4 days by luminescence plate reader method; format: functional, cell-based; conditions: PC-3, 96 h
[4] = Oral bioavailability in Cynomolgus monkey at 2 mg/kg; format: ADME, organism-based, Macaca fascicularis; conditions: in vivo
Method in brief: (§1)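 Single oral dose at 2 mg/kg in 0.5% methylcellulose with 0.2% Tween 80, given to beagle dogs or male cynomolgus monkeys; the IV reference was 1 mg/kg in 60% PEG400/10% ethanol.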

Canis familiaris [5] = test: Oral bioavailability in Beagle dog at 2 mg/kg; format: ADME, organism-based, Canis lupus familiaris; conditions: in vivo; method in brief: as §1
[6] = Plasma protein binding in CD-1 mouse at 5 uM after 4 hrs by LC-MS/MS analysis; format: ADME, cell-free; conditions: CD-1, mouse, read-out: PPB (converted)
Method in brief: (§2)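 Equilibrium dialysis of pooled plasma (n ≥ 3) spiked with compound at 5 µM total against PBS pH 7.4, 37 °C, 5% CO2, for 4 h; plasma and buffer concentrations measured by LC-MS/MS; percent unbound calculated as buffer/plasma ×100.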

[7] = Plasma protein binding in Cynomolgus monkey at 5 uM after 4 hrs by LC-MS/MS analysis; format: ADME, cell-free, Macaca fascicularis; conditions: read-out: PPB (converted); method in brief: as §2
[8] = Plasma protein binding in Beagle dog at 5 uM after 4 hrs by LC-MS/MS analysis; format: ADME, cell-free, Canis lupus familiaris; conditions: read-out: PPB (converted); method in brief: as §2
[9] = Cytotoxicity against human KPL4 cells after 4 days by luminescence plate reader method; format: functional, cell-based; conditions: KPL4, 96 h
[10] = Antitumor activity against human MCF7-neo/Her2 cells xenografted in mouse assessed as tumor growth inhibition at 0.78 mg/kg, po qd for 21 days; format: functional; conditions: 504 h, read-out: TGI
Method in brief: (§3)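 MCF7-neo/HER2 breast cancer xenografts grown in nude mice; daily oral dosing for 21 days in 0.5% methylcellulose/0.2% Tween-80 vehicle at 0.78–25 mg/kg, 10 animals per group; fitted tumor volumes compared against vehicle-treated mice to give tumor growth inhibition.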

[11] = Antitumor activity against human MCF7-neo/Her2 cells xenografted in mouse assessed as tumor growth inhibition at 1.56 mg/kg, po qd for 21 days; format: functional; conditions: 504 h, read-out: TGI; method in brief: as §3
[12] = Antitumor activity against human MCF7-neo/Her2 cells xenografted in mouse assessed as tumor growth inhibition at 3.25 mg/kg, po qd for 21 days; format: functional; conditions: 504 h, read-out: TGI; method in brief: as §3
[13] = Antitumor activity against human MCF7-neo/Her2 cells xenografted in mouse assessed as tumor growth inhibition at 6.25 mg/kg, po qd for 21 days; format: functional; conditions: 504 h, read-out: TGI; method in brief: as §3
[14] = Antitumor activity against human MCF7-neo/Her2 cells xenografted in mouse assessed as tumor growth inhibition at 12.5 mg/kg, po qd for 21 days; format: functional; conditions: 504 h, read-out: TGI; method in brief: as §3
[15] = Antitumor activity against human KPL4 cells xenografted in SCID beige mouse assessed as tumor growth inhibition at 0.78 mg/kg, po qd for 21 days; format: functional; conditions: 504 h, read-out: TGI
Method in brief: (§4)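 KPL-4 breast cancer xenografts grown in scid beige mice; oral dosing once daily for 21 days in MCT vehicle (0.5% methylcellulose/0.2% Tween-80) at 0.78–25 mg/kg, 10 animals per group; tumor volumes fitted and tumor growth inhibition calculated versus vehicle-treated mice.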

[16] = Antitumor activity against human KPL4 cells xenografted in SCID beige mouse assessed as tumor growth inhibition at 1.56 mg/kg, po qd for 21 days; format: functional; conditions: 504 h, read-out: TGI; method in brief: as §4
[17] = Antitumor activity against human KPL4 cells xenografted in SCID beige mouse assessed as tumor growth inhibition at 3.25 mg/kg, po qd for 21 days; format: functional; conditions: 504 h, read-out: TGI; method in brief: as §4
[18] = Antitumor activity against human KPL4 cells xenografted in SCID beige mouse assessed as tumor growth inhibition at 6.25 mg/kg, po qd for 21 days; format: functional; conditions: 504 h, read-out: TGI; method in brief: as §4
[19] = Antitumor activity against human KPL4 cells xenografted in SCID beige mouse assessed as tumor growth inhibition at 12.5 mg/kg, po qd for 21 days; format: functional; conditions: 504 h, read-out: TGI; method in brief: as §4
Homo sapiens = test: Antitumor activity against human MCF7-neo/Her2 cells xenografted in po dosed nude mouse assessed as tumor growth inhibition administered daily for 21 days; format: functional, organism-based; method in brief: as §3
KPL4 = test: Antitumor activity against human KPL4 cells xenografted in po dosed SCID beige mouse assessed as tumor growth inhibition administered daily for 21 days; format: functional, organism-based; method in brief: as §4
Mus musculus [20] = test: Decrease in phosphorylated Akt in mouse xenografted with human MCF7-neo/Her2 cells at 6.25 mg/kg administered as single dose after 1 hr by immunoassay; format: functional
Method in brief: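 Mice bearing MCF7-neo/HER2 tumors given a single oral dose in MCT vehicle; tumors collected 1 h later. Phospho-Akt Ser473 and total Akt measured by Mesoscale Discovery immunoassay and expressed as pAkt/tAkt relative to vehicle; four animals per group; unbound plasma drug measured at the same time.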

Mus musculus [21] = test: Toxicity in SCID beige mouse xenografted with human KPL4 cells assessed as body weight loss upto 12.5 mg/kg, po; format: organism-based; conditions: in vivo
[22] = molecular target: Phosphatidylinositol 4-phosphate 3-kinase C2 domain-containing subunit beta (Homo sapiens) (UniProt O00750); test: Inhibition of PI3KC2b (unknown origin) at 1 uM
Method in brief: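 Kinase panel screen of 235 kinases at Invitrogen with compound at 1 µM; read-out was percent inhibition.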

Cytochrome P450 3A4 = Cytochrome P450 3A4 (Homo sapiens, UniProt P08684); test: Inhibition of CYP3A4 (unknown origin); format: ADME
Cytochrome P450 2C9 = Cytochrome P450 2C9 (Homo sapiens, UniProt P11712); test: Inhibition of CYP2C9 (unknown origin); format: ADME
Cytochrome P450 1A2 = molecular target: T1, Cytochrome P450 1A2 (Homo sapiens, UniProt P05177); test: Inhibition of CYP1A2 (unknown origin); format: ADME
T1 sequence (P05177 whole entry): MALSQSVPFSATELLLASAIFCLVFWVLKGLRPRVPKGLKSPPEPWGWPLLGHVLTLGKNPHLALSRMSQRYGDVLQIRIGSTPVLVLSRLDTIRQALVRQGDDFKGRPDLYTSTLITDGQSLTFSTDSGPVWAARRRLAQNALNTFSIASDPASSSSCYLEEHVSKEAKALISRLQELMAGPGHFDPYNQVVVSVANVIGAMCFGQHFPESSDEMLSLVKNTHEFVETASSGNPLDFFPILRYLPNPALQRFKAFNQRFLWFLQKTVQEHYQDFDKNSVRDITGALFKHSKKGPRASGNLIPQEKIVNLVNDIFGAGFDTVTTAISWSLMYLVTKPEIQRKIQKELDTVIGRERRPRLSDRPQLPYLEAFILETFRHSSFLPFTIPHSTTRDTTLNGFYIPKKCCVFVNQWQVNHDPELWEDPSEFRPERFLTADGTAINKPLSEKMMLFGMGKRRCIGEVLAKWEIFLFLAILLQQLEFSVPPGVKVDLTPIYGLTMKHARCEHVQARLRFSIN

Cytochrome P450 2C19 = Cytochrome P450 2C19 (Homo sapiens, UniProt P33261); test: Inhibition of CYP2C19 (unknown origin); format: ADME
Cytochrome P450 2D6 = Cytochrome P450 2D6 (Homo sapiens, UniProt P10635); test: Inhibition of CYP2D6 (unknown origin); format: ADME
[23] = Apparent permeability from apical to basolateral side in MDCK cells; format: ADME, cell-based, Canis lupus familiaris; conditions: dog
[24] = Thermodynamic solubility of compound at pH 7.4; format: physicochemical; conditions: buffer, read-out: Therm_solubility
[25] = Clearance in Sprague-Dawley rat at 1 mg/kg, iv; format: ADME, organism-based; conditions: in vivo
[26] = Oral bioavailability in Sprague-Dawley rat at 5 mg/kg; format: ADME, organism-based; conditions: in vivo
Method in brief: (§5)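 Male Sprague-Dawley rats dosed PO at 5 mg/kg in 0.5% methylcellulose/0.2% Tween 80 (MCT); the IV reference arm was 1 mg/kg in 60% PEG400/10% ethanol.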

[27] = Plasma protein binding in Sprague-Dawley rat at 5 uM after 4 hrs by LC-MS/MS analysis; format: ADME, cell-free; conditions: read-out: PPB (converted); method in brief: as §2
[28] = Clearance in NCR nude mouse at 1 mg/kg, iv; format: ADME, organism-based; conditions: in vivo
[29] = Clearance in Cynomolgus monkey at 1 mg/kg, iv; format: ADME, organism-based, Macaca fascicularis; conditions: in vivo
[30] = Volume of distribution at steady state in Sprague-Dawley rat at 1 mg/kg, iv; format: ADME, organism-based; conditions: in vivo, read-out: Vdss
[31] = Volume of distribution at steady state in Cynomolgus monkey at 1 mg/kg, iv; format: ADME, organism-based, Macaca fascicularis; conditions: in vivo, read-out: Vdss
[32] = Volume of distribution at steady state in Beagle dog at 1 mg/kg, iv; format: ADME, organism-based, Canis lupus familiaris; conditions: in vivo, read-out: Vdss
[33] = Cmax in NCR nude mouse at 25 mg/kg, po; format: ADME, organism-based; parameters: dose 25 mg/kg, route oral; conditions: in vivo
[34] = Cmax in Sprague-Dawley rat at 5 mg/kg, po; format: ADME, organism-based; parameters: dose 5 mg/kg, route oral; conditions: in vivo; method in brief: as §5
[35] = Cmax in Cynomolgus monkey at 2 mg/kg, po; format: ADME, organism-based, Macaca fascicularis; parameters: dose 2 mg/kg, route oral; conditions: in vivo; method in brief: as §1
[36] = Cmax in Beagle dog at 2 mg/kg, po; format: ADME, organism-based, Canis lupus familiaris; parameters: dose 2 mg/kg, route oral; conditions: in vivo; method in brief: as §1
[37] = AUC in NCR nude mouse at 25 mg/kg, po; format: ADME, organism-based; conditions: in vivo
[38] = AUC in Sprague-Dawley rat at 5 mg/kg, po; format: ADME, organism-based; conditions: in vivo; method in brief: as §5
[39] = AUC in Cynomolgus monkey at 2 mg/kg, po; format: ADME, organism-based, Macaca fascicularis; conditions: in vivo
Canis familiaris [40] = test: AUC in Beagle dog at 2 mg/kg, po; format: ADME, organism-based, Canis lupus familiaris; conditions: in vivo
[41] = Oral bioavailability in NCR nude mouse at 25 mg/kg; format: ADME, organism-based; conditions: in vivo
Mus musculus [42] = test: Volume of distribution at steady state in NCR nude mouse at 1 mg/kg, iv; conditions: in vivo

Cytochrome P450 2C9, sequence (P11712 whole entry): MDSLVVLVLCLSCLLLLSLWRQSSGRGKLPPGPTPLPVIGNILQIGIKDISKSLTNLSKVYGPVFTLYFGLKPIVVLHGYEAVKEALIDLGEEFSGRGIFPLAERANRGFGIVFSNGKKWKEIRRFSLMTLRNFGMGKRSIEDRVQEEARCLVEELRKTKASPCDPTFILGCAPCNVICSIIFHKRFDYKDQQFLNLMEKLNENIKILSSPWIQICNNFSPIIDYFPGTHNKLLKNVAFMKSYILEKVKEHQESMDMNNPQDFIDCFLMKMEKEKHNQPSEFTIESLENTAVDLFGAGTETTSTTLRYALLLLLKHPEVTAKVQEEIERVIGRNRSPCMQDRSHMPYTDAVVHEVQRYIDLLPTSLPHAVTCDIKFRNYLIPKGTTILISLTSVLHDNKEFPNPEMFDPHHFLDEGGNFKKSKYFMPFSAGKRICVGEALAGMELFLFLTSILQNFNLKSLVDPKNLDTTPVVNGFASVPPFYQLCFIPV
Cytochrome P450 2C19, sequence (P33261 whole entry): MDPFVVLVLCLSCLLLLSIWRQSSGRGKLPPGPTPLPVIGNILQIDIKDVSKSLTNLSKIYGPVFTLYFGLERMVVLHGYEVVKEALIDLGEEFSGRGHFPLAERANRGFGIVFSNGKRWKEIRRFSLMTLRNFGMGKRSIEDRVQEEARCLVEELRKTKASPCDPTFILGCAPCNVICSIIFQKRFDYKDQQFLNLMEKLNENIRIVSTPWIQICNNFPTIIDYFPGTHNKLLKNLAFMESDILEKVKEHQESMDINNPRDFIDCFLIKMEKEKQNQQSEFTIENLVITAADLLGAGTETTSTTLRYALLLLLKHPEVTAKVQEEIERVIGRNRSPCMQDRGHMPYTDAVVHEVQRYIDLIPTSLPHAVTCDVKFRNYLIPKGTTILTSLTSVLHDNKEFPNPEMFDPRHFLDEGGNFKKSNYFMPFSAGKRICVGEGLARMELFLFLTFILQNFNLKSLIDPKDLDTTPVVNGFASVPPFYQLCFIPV
Cytochrome P450 2D6, sequence (P10635 whole entry): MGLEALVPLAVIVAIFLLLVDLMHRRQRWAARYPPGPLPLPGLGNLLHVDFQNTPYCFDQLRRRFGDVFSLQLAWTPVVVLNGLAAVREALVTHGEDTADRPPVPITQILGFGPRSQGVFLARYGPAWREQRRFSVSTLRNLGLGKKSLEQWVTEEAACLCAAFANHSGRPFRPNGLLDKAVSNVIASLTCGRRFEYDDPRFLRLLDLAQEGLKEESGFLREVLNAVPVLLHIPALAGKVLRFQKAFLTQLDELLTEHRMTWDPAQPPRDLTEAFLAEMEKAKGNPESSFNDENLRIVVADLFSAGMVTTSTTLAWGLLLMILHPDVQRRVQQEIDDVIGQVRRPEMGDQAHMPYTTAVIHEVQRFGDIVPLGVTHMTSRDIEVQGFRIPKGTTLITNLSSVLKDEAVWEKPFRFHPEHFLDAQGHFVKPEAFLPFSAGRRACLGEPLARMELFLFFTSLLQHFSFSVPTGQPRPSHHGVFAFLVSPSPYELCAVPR
Cytochrome P450 3A4, sequence (P08684 whole entry): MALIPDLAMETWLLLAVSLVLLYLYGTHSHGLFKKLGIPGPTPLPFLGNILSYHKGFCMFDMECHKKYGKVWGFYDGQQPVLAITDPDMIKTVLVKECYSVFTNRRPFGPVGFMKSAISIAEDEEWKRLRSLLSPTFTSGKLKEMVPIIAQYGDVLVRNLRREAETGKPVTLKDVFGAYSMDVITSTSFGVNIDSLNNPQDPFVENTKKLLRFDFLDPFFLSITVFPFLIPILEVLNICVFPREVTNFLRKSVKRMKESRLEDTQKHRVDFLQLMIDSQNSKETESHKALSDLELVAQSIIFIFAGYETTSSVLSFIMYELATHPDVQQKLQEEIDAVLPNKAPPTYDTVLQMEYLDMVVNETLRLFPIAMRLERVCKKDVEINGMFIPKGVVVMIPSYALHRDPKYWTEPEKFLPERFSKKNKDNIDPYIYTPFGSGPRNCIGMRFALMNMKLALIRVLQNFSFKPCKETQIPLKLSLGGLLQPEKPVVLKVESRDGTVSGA
Phosphatidylinositol 4,5-bisphosphate 3-kinase catalytic subunit alpha isoform, sequence (P42336 whole entry, canonical isoform): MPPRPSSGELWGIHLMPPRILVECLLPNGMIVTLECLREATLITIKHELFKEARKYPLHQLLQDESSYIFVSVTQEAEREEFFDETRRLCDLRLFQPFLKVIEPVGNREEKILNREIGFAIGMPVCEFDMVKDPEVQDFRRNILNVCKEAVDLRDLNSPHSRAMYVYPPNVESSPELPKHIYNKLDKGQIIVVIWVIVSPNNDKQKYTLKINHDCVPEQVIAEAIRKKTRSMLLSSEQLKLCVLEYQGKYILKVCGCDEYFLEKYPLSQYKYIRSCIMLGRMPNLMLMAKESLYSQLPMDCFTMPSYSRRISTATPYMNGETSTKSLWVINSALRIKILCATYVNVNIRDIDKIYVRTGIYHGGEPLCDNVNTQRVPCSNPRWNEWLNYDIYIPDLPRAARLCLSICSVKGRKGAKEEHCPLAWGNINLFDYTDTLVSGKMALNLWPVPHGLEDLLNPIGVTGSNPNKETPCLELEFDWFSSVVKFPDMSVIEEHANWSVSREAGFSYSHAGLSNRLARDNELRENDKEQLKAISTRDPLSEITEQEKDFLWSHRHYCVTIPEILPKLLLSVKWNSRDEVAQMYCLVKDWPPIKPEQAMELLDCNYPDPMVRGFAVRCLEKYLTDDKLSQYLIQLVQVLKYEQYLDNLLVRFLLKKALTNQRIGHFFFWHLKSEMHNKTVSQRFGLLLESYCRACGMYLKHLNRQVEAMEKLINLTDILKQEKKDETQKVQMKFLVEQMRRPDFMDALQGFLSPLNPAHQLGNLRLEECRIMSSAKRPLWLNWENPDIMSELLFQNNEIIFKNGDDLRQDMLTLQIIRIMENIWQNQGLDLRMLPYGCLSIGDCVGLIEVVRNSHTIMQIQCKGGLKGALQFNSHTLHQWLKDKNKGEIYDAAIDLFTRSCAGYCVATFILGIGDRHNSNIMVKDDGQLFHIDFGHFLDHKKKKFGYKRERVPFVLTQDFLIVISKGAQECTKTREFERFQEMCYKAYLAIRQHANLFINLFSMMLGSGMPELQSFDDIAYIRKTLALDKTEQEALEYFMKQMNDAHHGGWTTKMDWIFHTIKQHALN
Phosphatidylinositol 4-phosphate 3-kinase C2 domain-containing subunit beta (Homo sapiens), sequence (O00750 whole entry, the tested form may be a part): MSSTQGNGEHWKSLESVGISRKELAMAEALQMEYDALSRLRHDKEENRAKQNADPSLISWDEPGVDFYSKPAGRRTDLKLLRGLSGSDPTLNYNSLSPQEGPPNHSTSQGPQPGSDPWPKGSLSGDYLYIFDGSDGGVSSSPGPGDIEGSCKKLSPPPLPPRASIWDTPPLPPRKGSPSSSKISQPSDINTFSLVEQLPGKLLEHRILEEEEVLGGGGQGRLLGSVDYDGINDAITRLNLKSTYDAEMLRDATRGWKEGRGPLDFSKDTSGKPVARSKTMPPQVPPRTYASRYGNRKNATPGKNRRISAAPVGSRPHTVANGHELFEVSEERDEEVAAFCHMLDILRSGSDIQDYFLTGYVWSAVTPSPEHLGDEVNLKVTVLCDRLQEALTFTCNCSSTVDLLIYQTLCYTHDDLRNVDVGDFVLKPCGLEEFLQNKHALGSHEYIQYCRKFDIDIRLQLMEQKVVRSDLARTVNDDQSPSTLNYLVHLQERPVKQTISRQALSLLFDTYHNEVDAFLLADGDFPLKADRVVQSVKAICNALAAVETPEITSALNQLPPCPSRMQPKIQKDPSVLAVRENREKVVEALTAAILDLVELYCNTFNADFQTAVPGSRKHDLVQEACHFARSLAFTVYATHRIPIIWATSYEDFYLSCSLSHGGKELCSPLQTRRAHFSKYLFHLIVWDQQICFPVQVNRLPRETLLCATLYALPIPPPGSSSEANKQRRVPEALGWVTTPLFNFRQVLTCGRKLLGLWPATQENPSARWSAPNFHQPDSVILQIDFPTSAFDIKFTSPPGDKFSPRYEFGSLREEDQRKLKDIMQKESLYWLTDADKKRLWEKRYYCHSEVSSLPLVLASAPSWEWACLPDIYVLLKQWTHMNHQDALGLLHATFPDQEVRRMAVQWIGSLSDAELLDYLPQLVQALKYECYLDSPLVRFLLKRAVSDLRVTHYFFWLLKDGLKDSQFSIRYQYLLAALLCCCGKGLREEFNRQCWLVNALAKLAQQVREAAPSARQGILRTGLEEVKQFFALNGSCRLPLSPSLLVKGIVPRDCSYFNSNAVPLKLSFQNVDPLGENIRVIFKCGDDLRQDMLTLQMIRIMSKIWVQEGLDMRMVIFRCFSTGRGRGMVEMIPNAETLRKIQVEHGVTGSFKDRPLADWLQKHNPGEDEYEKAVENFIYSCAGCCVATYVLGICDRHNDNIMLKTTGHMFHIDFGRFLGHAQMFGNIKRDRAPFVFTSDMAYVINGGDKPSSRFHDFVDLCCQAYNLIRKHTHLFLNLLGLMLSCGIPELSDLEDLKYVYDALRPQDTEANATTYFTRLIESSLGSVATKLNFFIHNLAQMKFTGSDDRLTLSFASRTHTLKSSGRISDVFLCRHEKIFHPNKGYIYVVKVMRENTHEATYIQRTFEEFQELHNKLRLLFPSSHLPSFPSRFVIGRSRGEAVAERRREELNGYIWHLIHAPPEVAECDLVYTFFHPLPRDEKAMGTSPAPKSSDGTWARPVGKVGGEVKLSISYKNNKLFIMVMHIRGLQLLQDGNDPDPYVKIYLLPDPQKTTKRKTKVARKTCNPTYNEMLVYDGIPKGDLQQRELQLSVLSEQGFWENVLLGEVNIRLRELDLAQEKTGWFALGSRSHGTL

Structure (SMILES): CC(C)n1ncnc1-c1cn2c(n1)-c1ccc(OCC(N)=O)cc1OCC2
- pKi [1]: 9.52
- pEC50 [2]: 6.70
- pEC50 [3]: 6.70

Structure (SMILES): CC(C)n1ncnc1-c1cn2c(n1)-c1ccc(O[C@@H](C)C(N)=O)cc1OCC2
- bioavailability [4]: 72%
- F (Canis familiaris [5]): 100%
- fraction unbound at 4 h, 5 µM [6]: 0.6
- fraction unbound at 4 h, 5 µM [7]: 0.61
- fraction unbound at 4 h, 5 µM [8]: 0.62
- pEC50 [9]: 7.22
- inhibition in vivo at 0.78 mg/kg [10]: 73%
- inhibition in vivo at 1.56 mg/kg [11]: 79%
- inhibition in vivo at 3.25 mg/kg [12]: 83%
- inhibition in vivo at 6.25 mg/kg [13]: 101%
- inhibition in vivo at 12.5 mg/kg [14]: 110%
- inhibition in vivo at 0.78 mg/kg [15]: 73%
- inhibition in vivo at 1.56 mg/kg [16]: 97%
- inhibition in vivo at 3.25 mg/kg [17]: 97%
- inhibition in vivo at 6.25 mg/kg [18]: 122%
- inhibition in vivo at 12.5 mg/kg [19]: 121%
- Activity (Homo sapiens): Dose-dependent effect
- Activity (KPL4): Dose-dependent effect
- inhibition in vivo at 6.25 mg/kg (Mus musculus [20]): 78%
- Activity (Mus musculus [21]): < 10%
- inhibition [22]: 61%
- pIC50 (Cytochrome P450 3A4): < 5.00
- pIC50 (Cytochrome P450 2C9): < 5.00
- pIC50 (Cytochrome P450 1A2): < 5.00
- pIC50 (Cytochrome P450 2C19): < 5.00
- pIC50 (Cytochrome P450 2D6): < 5.00
- Papp A→B [23]: 13 ×10⁻⁶ cm/s
- solubility thermodynamic [24]: 82 µg/mL (≈ 214 µM)
- clearance [25]: 10 mL/min/kg
- pEC50 [2]: 7.00
- pEC50 [3]: 5.66
- bioavailability [26]: 120%
- fraction unbound at 4 h, 5 µM [27]: 0.37
- clearance [28]: 8 mL/min/kg
- clearance [29]: 13 mL/min/kg
- Vd [30]: 1.5 L/kg
- Vd [31]: 1.5 L/kg
- Vd [32]: 2.5 L/kg
- Cmax [33]: 31 µM
- Cmax [34]: 5.4 µM
- Cmax [35]: 1.5 µM
- Cmax [36]: 2.1 µM
- AUC [37]: 74 µM·h
- AUC [38]: 25.4 µM·h
- AUC [39]: 4.8 µM·h
- AUC (Canis familiaris [40]): 2.4 µM·h
- bioavailability [41]: 55%
- Vdss (Mus musculus [42]): 0.6 L/kg
